Measured values: ChEMBL document CHEMBL3739299, “8-Hydroxyquinoline-based inhibitors of the Rce1 protease disrupt Ras membrane localization in human cells” (Bioorg Med Chem, 2016)
Active and inactive are the calls of the source. The calls are words filed in the database; no cut-off is given here.

Columns and labels:
CAAX prenyl protease 2 = molecular target: T1, CAAX prenyl protease 2 (Homo sapiens, UniProt Q9Y256); assay: Inhibition of human Rce1-mediated CaaX protease activity using ABZ-KSKTKC(farnesyl)QIIM and ABZ-KSKTKC(farnesyl)VIQI as substrate assessed as residual activity measured every 30 to 60 seconds for 60 mins
T1 sequence (Q9Y256 whole entry): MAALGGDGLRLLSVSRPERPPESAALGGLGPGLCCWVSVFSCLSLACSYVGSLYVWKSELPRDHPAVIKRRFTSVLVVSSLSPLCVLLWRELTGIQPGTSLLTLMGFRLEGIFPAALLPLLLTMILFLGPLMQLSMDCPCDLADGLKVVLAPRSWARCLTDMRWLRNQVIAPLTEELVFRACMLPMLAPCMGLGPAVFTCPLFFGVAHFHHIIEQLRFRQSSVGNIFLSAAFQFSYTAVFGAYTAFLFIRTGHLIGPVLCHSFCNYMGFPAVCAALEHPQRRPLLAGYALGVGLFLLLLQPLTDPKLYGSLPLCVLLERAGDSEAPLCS
How it was run: (§1)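 Membranes from yeast SM3614 (ste24 rce1 null) overexpressing human Rce1, 0.25 mg/mL final in 200 mM Tris pH 7.5, 200 mM NaCl, 1 mg/mL BSA. […] Reaction started with 20 μM ABZ-KSKTKC(farnesyl)QLIM. Fluorescence (ex 320/em 420) read every 30–60 s for 60 min at 30 °C. Initial velocities trypsin-normalised; activity given as % of DMSO control.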

[1] = Cytotoxicity against human HCT116 cells assessed as cell death at 25 uM after 20 hrs by celltiter blue assay (reference value: 0.4%); type: cell-based; details: hct-116, 20 h
How it was run: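 HCT-116 cells grown in DMEM with 10% FBS and 1% NEAA at 37 °C, 5% CO2, seeded 7 × 10^3 per well, exposed 20 h to 25 μM compound (0.4% DMSO vehicle; untreated control). CellTiter-Blue added for 4 h, fluorescence read at 560/590 nm. Values relative to untreated cells, mean of three independent experiments with SEM.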

[2] = molecular target: T2, CAAX prenyl protease 2 (Homo sapiens) (UniProt Q9Y256); assay: Effect on EGFP-N-Ras plasma membrane association in human HCT116 cells at 25 uM after 20 hrs by fluorescence assay; details: HCT-116
T2 sequence (whole entry): T1 sequence (Q9Y256 whole entry)

[3] = molecular target: T3, CAAX prenyl protease 1 homolog (Homo sapiens) (UniProt O75844); assay: Inhibition of human FACE1-mediated CaaX protease activity at 10 uM measured every 30 to 60 seconds for 60 mins
T3 sequence (whole entry): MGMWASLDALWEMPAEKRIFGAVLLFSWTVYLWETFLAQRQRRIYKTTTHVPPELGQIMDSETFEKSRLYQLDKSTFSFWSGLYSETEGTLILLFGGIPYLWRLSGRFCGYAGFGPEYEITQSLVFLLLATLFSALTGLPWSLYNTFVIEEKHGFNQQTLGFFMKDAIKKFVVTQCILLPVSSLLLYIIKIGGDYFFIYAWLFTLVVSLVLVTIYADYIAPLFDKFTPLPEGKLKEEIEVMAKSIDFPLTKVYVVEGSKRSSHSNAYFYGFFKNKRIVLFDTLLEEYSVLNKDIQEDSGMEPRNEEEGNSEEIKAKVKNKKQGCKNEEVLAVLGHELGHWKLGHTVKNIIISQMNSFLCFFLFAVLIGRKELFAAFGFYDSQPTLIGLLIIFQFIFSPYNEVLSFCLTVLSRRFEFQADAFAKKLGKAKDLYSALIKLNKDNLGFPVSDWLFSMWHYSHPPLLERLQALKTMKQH
How it was run: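 Human Ste24 overexpressed in yeast strain SM3614 (ste24 rce1 null); membranes 0.25 mg/mL final in 200 mM Tris pH 7.5, 200 mM NaCl, 1 mg/mL BSA. Pretreated 15 min at 30 °C with 10 μM compound in duplicate, then 20 μM ABZ-KSKTKC(farnesyl)VIQL substrate added. Fluorescence (ex 320/em 420) read every 30–60 s for 60 min at 30 °C. Initial velocities normalised via trypsin-digest maximum fluorescence and expressed as % of DMSO control. SD shown.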

[4] = test system: Protein farnesyltransferase (Rattus norvegicus); assay: Inhibition of protein farnesyltransferase (rat) at 50 uM measured every 40 seconds for 60 mins
[5] = molecular target: T2, CAAX prenyl protease 2 (Homo sapiens); assay: Effect on EGFP-H-Ras plasma membrane association in human HCT116 cells at 25 uM after 20 hrs by fluorescence assay; details: HCT-116
[6] = molecular target: T2, CAAX prenyl protease 2 (Homo sapiens); assay: Inhibition of human Rce1-mediated CaaX protease activity using […] and […] as substrate assessed as residual activity at 10 uM measured every 30 to 60 seconds for 60 mins; how it was run: as §1
[7] = molecular target: T2, CAAX prenyl protease 2 (Homo sapiens); assay: Inhibition of Rce1 in human HCT116 cells assessed as mislocalization of EGFP-K-Ras in plasma membrane at 25 uM after 20 hrs by fluorescence assay; details: HCT-116

For `Oc1c(C(Nc2ccccc2)c2ccccc2)ccc2cccnc12` (stereo not drawn), the IC50 (CAAX prenyl protease 2) was 8.9 µM, the Cell death [1] was less than 10% and the PM association [2] was 10%. For the same compound, the inhibition [3] was “inactive”, the inhibition [4] was “inactive” and the PM association [5] was 14%. The Activity [6] was 39%.
In the case of `O=C(O)c1ccc(NC(c2ccc(Br)cc2)c2ccc3cccnc3c2O)cc1` (stereo not drawn), the IC50 (CAAX prenyl protease 2) is reported as 6.7 µM, the Cell death [1] is reported as 25% and the K-Ras plasma membrane association [7] is reported as 16%. For the same compound, the inhibition [3] was “inactive”, the inhibition [4] was “inactive” and the Activity [6] was 23%.
